{"source": "ChEMBL document CHEMBL5365428", "about": "“Alkyne as a Latent Warhead to Covalently Target SARS-CoV-2 Main Protease” (J Med Chem, 2023)", "key": {"[1]": {"biological_target": "Replicase polyprotein 1ab (Severe acute respiratory syndrome coronavirus 2) (UniProt P0DTD1)", "assay": "Inhibition of recombinant hexa-His tagged SARS-COV2 main protease expressed in Escherichia coli upto 30 uM using Dabcyl-KTSAVLQISGFRKM-E(Edans)-NH2 as substrate preincubated for 15 mins followed by substrate addition and measured after 1 hr by FRET assay", "conditions": "time 75.0 min", "summary_of_the_method": "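Fluorescence (ex 340/em 475 nm) was read every 38 s for 1 h. IC50 came from initial velocities, in duplicate.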"}, "[2]": {"biological_target": "Replicase polyprotein 1ab (Severe acute respiratory syndrome coronavirus 2) (UniProt P0DTD1)", "assay": "Binding affinity to recombinant hexa-His tagged SARS-COV2 main protease expressed in HEK293T cells by in-gel fluorescence analysis", "assay_type": "cell-based", "summary_of_the_method": "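HEK293T cells were transiently transfected with an Mpro plasmid. At 24 h post-transfection, they were treated with probe (from a 1000× DMSO stock) in fresh DMEM/10% FBS. Cells were washed, lysed in NP40 buffer and normalised to 1 mg/mL protein. Lysates were click-conjugated to TAMRA-azide, then analysed by SDS-PAGE and fluorescence imaging.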"}, "[3]": {"biological_target": "Replicase polyprotein 1ab (Severe acute respiratory syndrome coronavirus 2) (UniProt P0DTD1)", "assay": "Binding affinity to recombinant hexa-His tagged SARS-COV2 main protease expressed in Escherichia coli pretreated with (1R,2S,5S)-3-((S)-3,3-dimethyl-2-(2,2,2-trifluoroacetamido)butanoyl)-6,6-dimethyl-N-((S)-1-((S)-2-oxopyrrolidin-3-yl)but-3-yn-2-yl)-3-azabicyclo[3.1.0]hexane-2-carboxamide followed by compound addition by SDS-PAGE gel electrophoresis method"}, "[4]": {"biological_target": "Replicase polyprotein 1ab (Severe acute respiratory syndrome coronavirus 2) (UniProt P0DTD1)", "assay": "Binding affinity to recombinant hexa-His tagged SARS-COV2 main protease expressed in Escherichia coli at 10 uM pretreated with (1R,2S,5S)-3-((S)-3,3-dimethyl-2-(2,2,2-trifluoroacetamido)butanoyl)-6,6-dimethyl-N-((S)-5,5,5-trifluoro-1-((S)-2- oxopyrrolidin-3-yl)pent-3-yn-2-yl)-3-azabicyclo[3.1.0]hexane-2-carboxamide", "summary_of_the_method": "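Competition labeling: recombinant Mpro (1 μg) was […] competitor and clickable probe at the indicated concentrations, at 30 °C for 1 h. TAMRA-azide click reaction, SDS-PAGE and in-gel fluorescence imaging (ex 532/em 600 nm) followed.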"}, "[5]": {"biological_target": "Replicase polyprotein 1ab (Severe acute respiratory syndrome coronavirus 2) (UniProt P0DTD1)", "assay": "Binding affinity to recombinant hexa-His tagged SARS-COV2 main protease expressed in Escherichia coli incubated for 1 hr by SDS-PAGE gel electrophoresis method", "summary_of_the_method": "(§1)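 E. coli-expressed Mpro was incubated with Alk-4d or Alk-4i at 30 °C for 1 h. Click chemistry followed at room temperature for 1 h in the dark, with final 25 μM TAMRA-azide, 1 mM TCEP, 100 μM THPTA and 1 mM CuSO4. Samples were boiled, run on 4–20% SDS-PAGE, scanned at ex 532/em 600 nm, and silver-stained to check loading.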"}, "[6]": {"biological_target": "Replicase polyprotein 1ab (Severe acute respiratory syndrome coronavirus 2) (UniProt P0DTD1)", "assay": "Binding affinity to recombinant hexa-His tagged SARS-COV2 main protease expressed in Escherichia coli pretreated with nirmatrelvir followed by compound addition by SDS-PAGE gel electrophoresis method"}, "[7]": {"tested_on": "HeLa", "assay": "Cytotoxicity against human HeLa cells expressing ACE2 upto 10 uM after 20 hrs by Cell Titer-Glo luminescent cell viability assay", "assay_type": "toxicity, cell-based"}, "[8]": {"tested_on": "SARS-CoV-2", "assay": "Antiviral activity against SARS-CoV-2 infected in HeLa cells expressing ACE2 pre-infected for 1 hr followed by compound addition and measured after 24 hrs", "assay_type": "functional, organism-based", "conditions": "Severe acute respiratory syndrome coronavirus 2"}, "[9]": {"biological_target": "Cathepsin B (Homo sapiens) (UniProt P07858)", "assay": "Inhibition of human cathepsin B upto 40 uM preincubated for 20 mins", "summary_of_the_method": "(§2)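 Z-FR-AMC was added at 10 μM. Fluorescence (ex 355/em 460 nm) was read at room temperature every 5 min for 2 h, and initial velocities came from the linear portion.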"}, "[10]": {"biological_target": "Procathepsin L (Homo sapiens) (UniProt P07711)", "sequence (P07711 114-333 limits assumed)": "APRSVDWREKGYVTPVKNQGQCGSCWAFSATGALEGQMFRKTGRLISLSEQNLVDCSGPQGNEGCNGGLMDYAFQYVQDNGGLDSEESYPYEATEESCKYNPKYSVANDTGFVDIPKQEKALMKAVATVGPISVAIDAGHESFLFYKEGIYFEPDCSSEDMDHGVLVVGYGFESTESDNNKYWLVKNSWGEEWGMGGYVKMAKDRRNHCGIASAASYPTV", "assay": "Inhibition of human cathepsin L upto 40 uM preincubated for 20 mins", "summary_of_the_method": "as §2"}, "[11]": {"tested_on": "SARS-CoV-2", "assay": "Antiviral activity against SARS-CoV-2 infected in HeLa cells expressing ACE2 at 3 uM pre-infected for 1 hr followed by compound addition and measured after 24 hrs by RT-qPCR analysis", "assay_type": "functional, Severe acute respiratory syndrome coronavirus 2"}, "[12]": {"biological_target": "T1, Cathepsin K (Homo sapiens) (UniProt P43235)", "T1 sequence (whole entry)": "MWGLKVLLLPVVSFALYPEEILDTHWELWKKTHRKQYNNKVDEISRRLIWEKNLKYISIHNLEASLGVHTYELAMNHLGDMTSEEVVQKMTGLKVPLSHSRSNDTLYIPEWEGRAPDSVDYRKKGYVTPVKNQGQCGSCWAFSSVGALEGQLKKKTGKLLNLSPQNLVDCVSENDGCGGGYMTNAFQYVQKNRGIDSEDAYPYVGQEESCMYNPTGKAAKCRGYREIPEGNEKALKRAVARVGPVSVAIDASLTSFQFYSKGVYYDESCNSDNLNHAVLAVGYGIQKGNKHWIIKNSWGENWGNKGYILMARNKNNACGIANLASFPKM", "assay": "Inhibition of human cathepsin K upto 40 uM preincubated for 20 mins", "summary_of_the_method": "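Recombinant cathepsin K (0.042 nM) was preincubated with compound for 20 min in 50 mM NaOAc pH 5.5, 5 mM EDTA, 0.005% Triton X-100, 5 mM DTT and 1% DMSO. Z-FR-AMC was added at 5 μM. Fluorescence (ex 355/em 460 nm) was read at room temperature every 5 min for 2 h, and initial velocities came from the linear portion.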"}, "[13]": {"biological_target": "Replicase polyprotein 1ab (Severe acute respiratory syndrome coronavirus 2) (UniProt P0DTD1)", "assay": "Binding affinity to recombinant hexa-His tagged SARS-COV2 main protease expressed in Escherichia coli at 300 nM by in-gel fluorescence analysis", "summary_of_the_method": "as §1"}, "[14]": {"biological_target": "Replicase polyprotein 1ab (Severe acute respiratory syndrome coronavirus 2) (UniProt P0DTD1)", "assay": "Binding affinity to SARS-COV2 main protease at 30 uM preincubated with nirmatrelvir followed by compound addition measured over 6 hrs", "summary_of_the_method": "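Pulse-chase competition: recombinant Mpro was pretreated with 1.5 μM nirmatrelvir at 30 °C, then given 30 μM Alk-4i probe for various times. Click conjugation to TAMRA-azide was followed by SDS-PAGE and in-gel fluorescence (ex 532, em 600 nm). The nirmatrelvir dissociation half-life was derived from the labeling curve.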"}, "[15]": {"tested_on": "HEK293T", "assay": "Binding affinity to proteome in HEK293T cells at 10 uM after 5 hrs", "assay_type": "cell-based", "conditions": "Homo sapiens", "summary_of_the_method": "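Parental HEK293T cells were treated with clickable probe at various concentrations for 5 h. Cells were harvested and lysed in NP40 buffer, and protein was normalised to 1 mg/mL. Lysates were click-conjugated to TAMRA azide, resolved by SDS-PAGE and imaged for in-gel fluorescence.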"}}, "note": "Activity calls are given as the source filed them. No cut-off for these calls is given here. Residues, ends and D or L forms follow the SMILES beside them. *: point of attachment. Cbz = O=C(OCc1ccccc1)*", "data": [{"smiles": "CC(C)C[C@H](NC(=O)OCc1ccccc1)C(=O)N[C@H](C#N)CCC(N)=O", "values": [{"measurement": "inhibition", "setting": "[1]", "result": "inactive"}]}, {"smiles": "C#CC[C@H](NC(=O)C(F)(F)F)C(=O)N1C[C@H]2[C@@H]([C@H]1C(=O)N[C@H](C#C)C[C@@H]1CCNC1=O)C2(C)C", "values": [{"measurement": "Activity", "setting": "[2]", "result": "Dose-Dependent Effect"}, {"measurement": "Activity", "setting": "[3]", "result": "inactive"}, {"measurement": "Activity", "setting": "[4]", "result": "inactive"}, {"measurement": "Activity", "setting": "[5]", "result": "Active"}, {"measurement": "Activity", "setting": "[6]", "result": "inactive"}]}, {"smiles": "CC(C)(C)[C@H](NC(=O)C(F)(F)F)C(=O)N1C[C@H]2[C@@H]([C@H]1C(=O)N[C@H](C#CC(F)(F)F)C[C@@H]1CCNC1=O)C2(C)C", "values": [{"measurement": "Activity", "setting": "[7]", "result": "Non-Toxic"}, {"measurement": "Activity", "setting": "[8]", "result": "Dose-Dependent Effect"}]}, {"smiles": "C#C[C@H](C[C@@H]1CCNC1=O)NC(=O)[C@@H]1[C@@H]2[C@H](CN1C(=O)[C@@H](NC(=O)C(F)(F)F)C(C)(C)C)C2(C)C", "values": [{"measurement": "inhibition", "setting": "[9]", "result": "inactive"}, {"measurement": "inhibition", "setting": "[10]", "result": "inactive"}, {"measurement": "Activity", "setting": "[8]", "result": "Dose-Dependent Effect"}, {"measurement": "Activity", "setting": "[11]", "result": 100, "unit": "%"}, {"measurement": "inhibition", "setting": "[12]", "result": "inactive"}]}, {"smiles": "C#CC[C@H](NC(=O)C(F)(F)F)C(=O)N1C[C@H]2[C@@H]([C@H]1C(=O)N[C@H](C#CC(F)(F)F)C[C@@H]1CCNC1=O)C2(C)C", "values": [{"measurement": "Activity", "setting": "[13]", "result": "Active"}, {"measurement": "Activity", "setting": "[14]", "result": "Active"}, {"measurement": "Activity", "setting": "[15]", "result": "Active"}]}, {"smiles": "CC(C)C[C@H](NC(=O)OCc1ccccc1)C(=O)N[C@H](C=O)CCC(N)=O", "note": "(Cbz-Leu-Gln-aldehyde)", "values": [{"measurement": "inhibition", "setting": "[1]", "result": "inactive"}]}]}
